High-throughput results (PubChem BioAssay)
NRP1-CendR mod: modulators of CendR peptide binding to human neuropilin-1 | O14786 | FAM-RPARPAR peptide binding to NRP-1, fluorescence polarization | inhibition, % at 25 µM | 360,000 tested, 0.85% active | AID 602438;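 active = inhibition or corrected inhibition above about 18%, plus a signal ratio from 0.5 to 1.5, limit read from the data, passing the limit was not always enough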
Target sequence (O14786 whole entry, looked up): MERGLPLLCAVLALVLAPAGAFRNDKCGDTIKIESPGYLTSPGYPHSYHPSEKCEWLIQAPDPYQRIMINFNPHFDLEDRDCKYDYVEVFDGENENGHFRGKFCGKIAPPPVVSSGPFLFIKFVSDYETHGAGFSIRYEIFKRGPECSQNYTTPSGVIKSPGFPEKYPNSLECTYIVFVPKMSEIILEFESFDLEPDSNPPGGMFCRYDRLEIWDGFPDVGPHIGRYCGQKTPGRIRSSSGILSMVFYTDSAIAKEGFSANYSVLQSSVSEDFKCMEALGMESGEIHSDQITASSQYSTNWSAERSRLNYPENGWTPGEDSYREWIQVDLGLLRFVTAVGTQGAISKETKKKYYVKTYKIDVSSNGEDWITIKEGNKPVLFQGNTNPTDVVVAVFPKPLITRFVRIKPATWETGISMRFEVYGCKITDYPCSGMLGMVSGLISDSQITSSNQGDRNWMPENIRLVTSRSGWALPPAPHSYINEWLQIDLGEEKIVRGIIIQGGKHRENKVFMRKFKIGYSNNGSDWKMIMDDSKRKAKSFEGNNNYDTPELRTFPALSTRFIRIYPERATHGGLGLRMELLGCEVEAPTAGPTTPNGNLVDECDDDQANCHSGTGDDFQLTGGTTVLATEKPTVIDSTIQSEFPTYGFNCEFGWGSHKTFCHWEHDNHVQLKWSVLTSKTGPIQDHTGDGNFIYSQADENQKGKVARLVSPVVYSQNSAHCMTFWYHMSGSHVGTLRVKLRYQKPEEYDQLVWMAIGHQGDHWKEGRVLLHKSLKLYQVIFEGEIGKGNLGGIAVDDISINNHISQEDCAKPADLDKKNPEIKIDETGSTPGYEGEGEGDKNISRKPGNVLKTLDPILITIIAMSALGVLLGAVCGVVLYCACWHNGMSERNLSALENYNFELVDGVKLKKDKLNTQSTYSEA
Myeloid diff MLP: myeloid differentiation induction | ER-HoxA9 myeloid progenitors, lysozyme-GFP differentiation, flow cytometry | calls only at 10 µM | 360,000 tested, 1% active | AID 624256;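 active = normalized GFP-positive differentiation at or above the plate's own cutoff, the solvent-only control mean plus 3 SD; inconclusive = no clear call, values can overlap the other calls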;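 also: cells exposed to compound for four days before flow analysis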
MT1-MMP act inh: MT1-MMP (human) activation inhibition; AID 651647; HT1080 RFP-PRO-GFP cells, GFP/RFP ratio fluorescence, overnight; percent of plate control window, DMSO zero; 360,000 tested, 0.061% active; GFP/RFP ratio change, % at 20 µM;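 active = GFP/RFP ratio change of at least 30% with cell ATP level not reduced by more than half and red fluorescence within 50% of control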
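Assay system: HT1080 cells carrying an RFP-PRO-GFP reporter | Dosing: Single dose of 20 µM compound, 1% DMSO final | Incubation: Cells overnight before dosing, compound overnight, 37 °C, 5% CO2 | Evaluation: GFP/RFP fluorescence ratio | Control set: DMSO and RFP-L50D-GFP cell wells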
SENP1 inh: blocks the human SENP1 SUMO protease catalytic domain; 360,000 tested, 0.21% active; AID 624204; Q9P0U3; recombinant SENP1 catalytic domain, CyPet-SUMO1-YPet FRET cleavage; inhibition, % at 10 µM;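 active = inhibition at least 30% at 10 µM, raw YFP signal under a set limit, fluorescence ratio 0.5 to 1.5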
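Test system: hSENP1 catalytic domain, recombinant; Amount: 20 pM final SENP1 enzyme; Medium: Tris pH 8 buffer plus EDTA, NaCl, BME, BSA, NP40, catalase; Schedule: 50 min enzyme reaction, room temperature, light-protected; Technique: FRET fluorescence in CFP and YFP emission channels; Controls: no-enzyme wells low, DMSO-plus-enzyme wells high control.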
beta cell repl: MIN6 beta-cell proliferation induction; 330,000 tested, 0.29% active; MIN6 cells proliferation, ATPlite luminescence, 48 h; cells starved in 0.2% serum; 100% = growth in 10% serum; proliferation, % at 10 µM;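 active = compounds whose signal lies at least 3.5 SD above the mean of all wells on their plate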
DAGLB inhibitor: blocks human DAGLB lipase activity; AID 504411; HEK293T DAGLB membrane lysate, EnzChek fluorogenic substrate; 340,000 tested, 0.059% active; inhibition, % at 5.17 µM; in the data active = inhibition above about 34%
Large screens that a line does not name were inactive. Only some compounds are listed: those with a hit (about 2.4% of all), similar ones and a draw of the others.

CCCCC(c1nnnn1CC1CCCO1)N1CCN(c2nc3ccccc3s2)CC1 (stereo unspecified)	NRP1-CendR mod 18 (no result: beta cell repl)
COc1ccc(C(=O)COC(=O)C(CCSC)NS(=O)(=O)c2ccc(Cl)cc2)cc1 (stereo unspecified)	NRP1-CendR mod 26 (no result: beta cell repl)
CCc1nc2ccc(C(=O)Nc3cccc(NS(C)(=O)=O)c3)cn2c1N(C=O)CCC(C)C	Myeloid diff MLP active (no result: beta cell repl, DAGLB inhibitor)
COc1ccc(-c2noc(C3CCCN(S(=O)(=O)c4cccc(Cl)c4C)C3)n2)cc1OC (stereo unspecified)	none
O=C(c1cc(COc2cccc(C(F)(F)F)c2)on1)N1C[C@H]2CC[C@H]1C2	none
CCOC(=O)c1[nH]cnc1N=Nc1c(O)ccc2ccccc12	Myeloid diff MLP inconclusive, SENP1 inh 62 (no result: beta cell repl)
Cc1ccc(NS(=O)(=O)c2ccc(NS(=O)(=O)c3cccs3)cc2)cc1	none
COC(=O)c1cc(C)sc1NC(=O)c1ccco1	none
CC(C)(C)OC(=O)C[C@@H]1C/C=C\C[C@@H](CC(=O)NCCO)C(=O)NC[C@H](c2ccccc2)OC1=O	none
Cc1ccc2c(c1)C(=O)C(=O)N2CC(=O)OC(C)C	NRP1-CendR mod 27
O=C(O)c1ccccc1SCC(=O)N1CCCCC1	NRP1-CendR mod 28
CCOc1c2ccc(C(=O)NCc3ccc4c(c3)OCO4)cc2nn1CCOC	NRP1-CendR mod 18.0
Cc1ccccc1NC(=O)C1C(=O)Nc2ccccc2C(=O)N1Cc1ccccc1 (stereo unspecified)	none (no result: beta cell repl, DAGLB inhibitor)
CCCOC(=O)C1NC(=O)N2C(C(=O)OCCC)C(C)(C)S[C@H]12 (stereo partly specified)	none
CCC(CN(C)C)Oc1cc(NCc2ccccc2)c2ncn(C(C)C)c2c1 (stereo unspecified)	Myeloid diff MLP active
COC(=O)c1cccc2c1-c1ccccc1/C2=N/O	beta cell repl 5.5
CCOC(=O)c1c(NC(=O)COc2ccccc2C#N)sc2c1CC(C)(C)NC2(C)C	NRP1-CendR mod 22.1
CC(=O)C1=CCC(c2ccc(Cl)cc2)N(S(=O)(=O)c2ccccc2)C1 (stereo unspecified)	none (no result: beta cell repl, DAGLB inhibitor)
O=C(COC(=O)C1CC1)NCc1ccc(Cl)cc1Cl	none
Nc1cc(Cl)nc(N/N=C/c2c(O)ccc3ccccc23)n1	SENP1 inh 48.0
CCN(CC)S(=O)(=O)c1ccc2c(c1)nc(-c1ccccn1)n2C	none
O=c1[nH]cc(F)c(=O)n1C1OC(CO)C(O)C1O (stereo unspecified)	none (no result: beta cell repl, DAGLB inhibitor)
COC(=O)C1=C(NC(C)=O)CCS1	none
COc1ccccc1-c1ccc(SCC(=O)NC2CCCC2)nn1	none
COc1ccc2[nH]cc(C=O)c2c1	none
CCC1(C)CC(c2nc(-c3ccc(OC)cc3)cs2)CCS1 (stereo unspecified)	NRP1-CendR mod 32
N#C/C(=C/C=C/c1ccccc1)C(=O)Nc1ccccc1	Myeloid diff MLP active
CCOc1ccc(C(O)(c2ccccc2)C(CN2CCCC2)c2ccccc2)cc1 (stereo unspecified)	none
CCC(=O)Nc1ccc(N2CCCCC2)cc1	none
O=c1[nH][nH]c(-c2ccccc2O)c1C(C[N+](=O)[O-])c1cccc(Cl)c1 (stereo unspecified)	none
COc1ccc(Cl)cc1Nc1nc(N)c2ccccc2n1	none
COc1ccc(OC)c(S(=O)(=O)n2nnc3ccccc32)c1	none
O=C(NC1CCOC1=O)OCc1ccccc1 (stereo unspecified)	none (no result: beta cell repl)
CCOC(=O)c1c(C)nc2sc(C(=O)Nc3ccccc3)c(N)c2c1-c1ccc(OC)cc1	Myeloid diff MLP active
O=S(=O)(c1ccccc1)c1cnc(-c2cccnc2)nc1-c1ccc(Cl)c(Cl)c1	NRP1-CendR mod 20
CC1(C)C(CC(=O)O)CC1C(=O)O (stereo unspecified)	NRP1-CendR mod 24 (no result: beta cell repl)
COc1ccc(C2c3ccc(O)cc3Oc3ncn4nc(-c5cccnc5)nc4c32)cc1OC (stereo unspecified)	Myeloid diff MLP active
CCC(c1nnc(SCC(=O)Nc2ccc(N3CCOCC3)cc2)n1Cc1ccccc1)N(C)C (stereo unspecified)	NRP1-CendR mod 27
C[C@H](N=C1NS(=O)(=O)c2ccccc21)C(=O)OCc1cc([N+](=O)[O-])cc2c1OCOC2	none
O=C(CSc1c2c(nc3ccccc13)CCCC2)NCc1ccco1	none
C=CCNC(=O)c1ccccc1NC(=O)COc1ccc(OC)cc1	none
CN(C(=O)CSc1nc(C2CC2)n(-c2ccccc2)n1)C1CCS(=O)(=O)C1 (stereo unspecified)	none
Cc1ccc2nc3c(cc(C(=O)NCCc4ccccc4)c(=N)n3CCN3CCOCC3)c(=O)n2c1	Myeloid diff MLP active
C#CCOCCOCCOCCNc1nc(N2CCN(C(=O)[C@H]([C@@H](C)CC)n3cc(CCCCN)nn3)CC2)nc(N2CCN(C(=O)[C@H](CCCCN)n3cc(CC(C)O)nn3)CC2)n1 (stereo partly specified)	Myeloid diff MLP active
COc1ccc(C)cc1S(=O)(=O)N(CC(=O)NCc1ccc(Cl)cc1)Cc1ccccc1	Myeloid diff MLP active
COCCNC(=O)c1ccccc1NS(=O)(=O)c1ccc(Br)s1	none
CNc1n[nH]c(-c2ccccc2)n1	none (no result: beta cell repl)
O=C1C=CN(C2OC(CO)C(O)C2O)C(=O)C1 (stereo unspecified)	Myeloid diff MLP active (no result: beta cell repl)
CCOc1cc(/C=C2/SC(=S)NC2=O)ccc1OC(=O)c1ccco1	SENP1 inh 74.8
CN(C)CCCN(C(=O)/C=C/c1cccs1)c1nc2ccc(F)cc2s1	Myeloid diff MLP active
N#Cc1ccccc1OCC(=O)OCC(=O)c1ccc2c(c1)NC(=O)CO2	none
CCCCC1CC2=C(C(=O)OC(C)(C)O2)C(c2cccc3ccccc23)O1 (stereo unspecified)	none (no result: beta cell repl, DAGLB inhibitor)
O=C(NCc1cccs1)c1cc(-c2ccccc2)nn1CC1CC(c2cccc([N+](=O)[O-])c2)=NO1 (stereo unspecified)	NRP1-CendR mod 30
CC(OC(=O)C1CC1)C(=O)Nc1cc(Cl)cc(Cl)c1 (stereo unspecified)	Myeloid diff MLP active
N#CC(C#N)=c1ccc2c(c1)N1C3=C(CCCC3)CC3CCCCC31N=2 (stereo unspecified)	Myeloid diff MLP active
